Source: ChEMBL document CHEMBL5329156, “Discovery and development of novel substituted monohydrazides as potent antifungal agents” (RSC Med Chem, 2023)
Converted amounts (≈) assume the structure as drawn.

Columns and labels:
Format in all cases: functional
Aspergillus fumigatus [1] = test: Antifungal activity against Aspergillus fumigatus NRRL 6113 assessed as fungal growth inhibition by double dilution method
Aspergillus nidulans = test: Antifungal activity against Aspergillus nidulans ATCC 38163 assessed as fungal growth inhibition by double dilution method
Cryptococcus neoformans = test: Antifungal activity against Cryptococcus neoformans ATCC MYA-895 assessed as fungal growth inhibition by double dilution method
Summary of the method: (§1)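 Broth microdilution after CLSI M27-A3/M38-A2 with minor changes. Single colony grown overnight in YPD at 35 °C, 200 rpm. Compound final range 0.06-31.3 µg/mL; incubated 48 h at 35 °C.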

Candida albicans [2] = test: Antifungal activity against itraconazole/fluconazole resistant Candida albicans ATCC 90819 assessed as fungal growth inhibition by double dilution method
Summary of the method: (§2)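 Broth microdilution after CLSI M27-A3/M38-A2 with minor modifications. A single colony was grown overnight in YPD at 35 °C with shaking at 200 rpm. Cells were mixed 1:1 with compound (final 0.06-31.3 µg/mL, from DMSO stocks) and incubated 48 h at 35 °C.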

Aspergillus fumigatus [3] = test: Antifungal activity against Aspergillus fumigatus NRRL 163 assessed as fungal growth inhibition by double dilution method
Candida albicans [4] = test: Antifungal activity against itraconazole/fluconazole resistant Candida albicans ATCC MYA-1237 assessed as fungal growth inhibition by double dilution method; summary of the method: as §2
Aspergillus flavus = test: Antifungal activity against Aspergillus flavus ATCC MYA-3631 assessed as fungal growth inhibition by double dilution method
Candida albicans [5] = test: Antifungal activity against itraconazole/fluconazole susceptible Candida albicans ATCC MYA-2876 assessed as fungal growth inhibition by double dilution method; summary of the method: as §2
Aspergillus fumigatus [6] = test: Antifungal activity against Aspergillus fumigatus NRRL 5109 assessed as fungal growth inhibition by double dilution method
[Candida] auris [7] = Antifungal activity against Candida auris AR Bank # 0390 assessed as fungal growth inhibition by double dilution method; conditions: Candidozyma auris; summary of the method: as §1
Nakaseomyces glabratus [8] = test: Antifungal activity against Candida glabrata ATCC 2001 assessed as fungal growth inhibition by double dilution method; summary of the method: as §1
Candida albicans [9] = test: Antifungal activity against itraconazole/fluconazole resistant Candida albicans ATCC MYA-1003 assessed as fungal growth inhibition by double dilution method; summary of the method: as §2
[Candida] auris [10] = Antifungal activity against Candida auris AR Bank # 0384 assessed as fungal growth inhibition by double dilution method; conditions: Candidozyma auris; summary of the method: as §1
Pichia kudriavzevii = test: Antifungal activity against Pichia kudriavzevii ATCC 6258 assessed as fungal growth inhibition by double dilution method; summary of the method: as §1
Aspergillus terreus = test: Antifungal activity against Aspergillus terreus ATCC MYA-3633 assessed as fungal growth inhibition by double dilution method
Nakaseomyces glabratus [11] = test: Antifungal activity against Candida glabrata ATCC 22019 assessed as fungal growth inhibition by double dilution method; summary of the method: as §1
Candida albicans [12] = test: Antifungal activity against Candida albicans ATCC 10231 assessed as fungal growth inhibition by double dilution method; summary of the method: as §1
Candida albicans [13] = test: Antifungal activity against Candida albicans ATCC 64124 assessed as fungal growth inhibition by double dilution method; summary of the method: as §2
Candida albicans [14] = test: Antifungal activity against itraconazole/fluconazole susceptible Candida albicans ATCC MYA-2310 assessed as fungal growth inhibition by double dilution method; summary of the method: as §2

Structure (SMILES)	MIC (Aspergillus fumigatus [1]) [µg/mL]	MIC (Aspergillus nidulans) [µg/mL]	MIC (Cryptococcus neoformans) [µg/mL]	MIC (Candida albicans [2]) [µg/mL]	MIC (Aspergillus fumigatus [3]) [µg/mL]	MIC (Candida albicans [4]) [µg/mL]	MIC (Aspergillus flavus) [µg/mL]	MIC (Candida albicans [5]) [µg/mL]	MIC (Aspergillus fumigatus [6]) [µg/mL]	MIC ([Candida] auris [7]) [µg/mL]	MIC (Nakaseomyces glabratus [8]) [µg/mL]	MIC (Candida albicans [9]) [µg/mL]	MIC ([Candida] auris [10]) [µg/mL]	MIC (Pichia kudriavzevii) [µg/mL]	MIC (Aspergillus terreus) [µg/mL]	MIC (Nakaseomyces glabratus [11]) [µg/mL]	MIC (Candida albicans [12]) [µg/mL]	MIC (Candida albicans [13]) [µg/mL]	MIC (Candida albicans [14]) [µg/mL]
COc1cccc(NNC(=O)c2cccc(Br)n2)c1	> 31.3	3.9 (≈ 12.1 µM)	0.98 (≈ 3.04 µM)	1.95 (≈ 6.05 µM)	> 31.3	0.98 (≈ 3.04 µM)	> 31.3	0.49 (≈ 1.52 µM)	31.3 (≈ 97.2 µM)	1.95 (≈ 6.05 µM)	7.8 (≈ 24.2 µM)	3.9 (≈ 12.1 µM)	0.98 (≈ 3.04 µM)	0.24 (≈ 0.745 µM)	1.95 (≈ 6.05 µM)	0.98 (≈ 3.04 µM)	1.95 (≈ 6.05 µM)	3.9 (≈ 12.1 µM)	7.8 (≈ 24.2 µM)
COc1cccc(NNC(=O)c2cccc(F)n2)c1	> 31.3	1.95 (≈ 7.46 µM)	0.49 (≈ 1.88 µM)	3.9 (≈ 14.9 µM)	15.6 (≈ 59.7 µM)	1.95 (≈ 7.46 µM)	> 31.3	0.49 (≈ 1.88 µM)	7.8 (≈ 29.9 µM)	0.98 (≈ 3.75 µM)	15.6 (≈ 59.7 µM)	0.98 (≈ 3.75 µM)	1.95 (≈ 7.46 µM)	0.24 (≈ 0.919 µM)	3.9 (≈ 14.9 µM)	3.9 (≈ 14.9 µM)	0.98 (≈ 3.75 µM)	0.98 (≈ 3.75 µM)	1.95 (≈ 7.46 µM)
O=C(NNc1cccc(F)c1)c1ncc(F)cc1F	> 31.3	0.98 (≈ 3.67 µM)	≤ 0.06	3.9 (≈ 14.6 µM)	> 31.3	3.9 (≈ 14.6 µM)	> 31.3	1.95 (≈ 7.3 µM)	> 31.3	1.95 (≈ 7.3 µM)	31.3 (≈ 117 µM)	1.95 (≈ 7.3 µM)	1.95 (≈ 7.3 µM)	0.24 (≈ 0.898 µM)	3.9 (≈ 14.6 µM)	1.95 (≈ 7.3 µM)	0.24 (≈ 0.898 µM)	0.98 (≈ 3.67 µM)	1.95 (≈ 7.3 µM)
O=C(NNc1ccc(F)cc1)c1cccc(F)n1	15.6 (≈ 62.6 µM)	0.98 (≈ 3.93 µM)	0.49 (≈ 1.97 µM)	1.95 (≈ 7.82 µM)	31.3 (≈ 126 µM)	1.95 (≈ 7.82 µM)	7.8 (≈ 31.3 µM)	1.95 (≈ 7.82 µM)	15.6 (≈ 62.6 µM)	0.98 (≈ 3.93 µM)	15.6 (≈ 62.6 µM)	0.98 (≈ 3.93 µM)	1.95 (≈ 7.82 µM)	0.49 (≈ 1.97 µM)	1.95 (≈ 7.82 µM)	3.9 (≈ 15.6 µM)	0.24 (≈ 0.963 µM)	0.98 (≈ 3.93 µM)	3.9 (≈ 15.6 µM)
O=C(NNc1cccc(F)c1)c1ccc(F)cn1	> 31.3	0.98 (≈ 3.93 µM)	≤ 0.06	3.9 (≈ 15.6 µM)	> 31.3	3.9 (≈ 15.6 µM)	7.8 (≈ 31.3 µM)	3.9 (≈ 15.6 µM)	> 31.3	1.95 (≈ 7.82 µM)	31.3 (≈ 126 µM)	1.95 (≈ 7.82 µM)	1.95 (≈ 7.82 µM)	0.24 (≈ 0.963 µM)	1.95 (≈ 7.82 µM)	1.95 (≈ 7.82 µM)	0.49 (≈ 1.97 µM)	0.49 (≈ 1.97 µM)	3.9 (≈ 15.6 µM)
O=C(NNc1ccc(F)cc1)c1ccc(F)cc1F	> 31.3	3.9 (≈ 14.6 µM)	0.49 (≈ 1.84 µM)	1.95 (≈ 7.32 µM)	> 31.3	1.95 (≈ 7.32 µM)	> 31.3	7.8 (≈ 29.3 µM)	> 31.3	1.95 (≈ 7.32 µM)	7.8 (≈ 29.3 µM)	1.95 (≈ 7.32 µM)	1.95 (≈ 7.32 µM)	1.95 (≈ 7.32 µM)	3.9 (≈ 14.6 µM)	15.6 (≈ 58.6 µM)	0.49 (≈ 1.84 µM)	7.8 (≈ 29.3 µM)	3.9 (≈ 14.6 µM)
